Source: PubChem (Sanford-Burnham Center for Chemical Genomics)
CSN deneddyl inh – inhibitors of CSN-mediated cullin deneddylation, primary screen, biochemical, fluorescence polarization, uHTS | COP9 signalosome complex subunit 5 (Homo sapiens), Q92905 | Purified CSN, SCF-Nedd8-OG deneddylation | inhibition, % at 12.5 µM | hit rate 0.38% among 360,000 | AID 651999, 2013;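 active = pattern-corrected inhibition above about 35%, with an unprinted fluorescence ratio check between 0.5 and 1.5, limit read from the data, passing the limit was not always enough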
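Schedule: reaction 90 min, room temperature / Assay system: HEK293T-derived human Csn5 enzyme / Input: Csn5 at 0.24 nM final / Measure: inhibition of Csn5 cleavage, % / Control set: substrate-only high control, full reaction low control / Technique: fluorescence polarization of the substrate / Buffer or medium: Tris/NaCl/DTT buffer, pH 7.5 / Reagent: SCFSkp2-Nedd8OG substrate at 10 nM final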
STEP inh – STEP phosphatase inhibitors, primary screen, biochemical, fluorescence intensity, uHTS; Tyrosine-protein phosphatase non-receptor type 5 (Homo sapiens), P54829; inhibition, % at 20 µM; hit rate 0.25% among 360,000; recombinant STEP, OMFP fluorogenic substrate;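 active = inhibition at 20 µM, scaled per plate between control wells, above about 37%, limit read from the data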
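Material: STEP (striatal-enriched tyrosine phosphatase) enzyme, cell-free | Medium: 50 mM Bis-Tris pH 6.0 with 2.5 mM DTT and 0.005% Tween 20 | Read-out: Percent inhibition scaled to no-enzyme and uninhibited-enzyme controls, plate-pattern corrected | Signal: Fluorescence read at 480 nm ex / 540 nm em | Times: 20 min reaction, room temperature, in the dark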
LMPTP block – LMPTP phosphatase inhibitors, primary screen, biochemical, fluorescence intensity, uHTS; inhibition, % at 20 µM; recombinant LMPTP-A, OMFP fluorogenic substrate; AID 651560, 2012; Low molecular weight phosphotyrosine protein phosphatase (Homo sapiens), P24666; hit rate 0.22% among 360,000;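 active = compounds that cut the enzyme signal by at least half of the control window in the single-dose screen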
Target sequence (P24666 whole entry, looked up): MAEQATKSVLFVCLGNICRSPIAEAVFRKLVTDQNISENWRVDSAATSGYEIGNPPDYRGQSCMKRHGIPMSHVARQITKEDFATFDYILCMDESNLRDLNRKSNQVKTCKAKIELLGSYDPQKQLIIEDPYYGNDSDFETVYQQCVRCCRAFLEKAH
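Buffer or medium: Bis-Tris pH 6.0, DTT, detergent; Assay system: LMPTP-A enzyme; Quantity: 0.625 nM enzyme; Detection: endpoint fluorescence intensity; Times: 50 min dark incubation at room temperature; Controls: substrate-only low control, DMSO enzyme-plus-substrate high control; Doses: single 20 µM dose; Read-out: percent inhibition versus substrate-only and uninhibited controls; Reagent: 400 µM OMFP.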
Scp-1 inhibitor – Scp-1 phosphatase inhibitors, primary screen, biochemical, colorimetric, uHTS. hit rate 0.88% among 340,000. inhibition, % at 20 µM. Recombinant Scp1, phosphopeptide, malachite green phosphate absorbance;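 active = inhibition above about 50% at 20 µM, limit read from the data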
Target sequence (Q9GZU7 76-261 limits assumed): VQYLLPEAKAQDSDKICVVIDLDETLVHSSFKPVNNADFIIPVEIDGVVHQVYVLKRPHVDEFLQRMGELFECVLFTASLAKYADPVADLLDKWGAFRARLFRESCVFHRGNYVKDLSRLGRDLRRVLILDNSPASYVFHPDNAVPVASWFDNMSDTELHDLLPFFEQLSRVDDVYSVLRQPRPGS
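Test system: SCP-1 phosphatase catalytic domain, residues 76-261; measured by: colorimetric phosphate reagent with accelerator and stabiliser, absorbance at 630 nm; timing: enzyme reaction 45 min at room temperature, colour 5 min, stabilisation 30 min; also added: Phosphorylated 17-residue peptide substrate; compound dosing: one concentration, 20 µM, with 1.0% DMSO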
DNMT1 inh – human DNMT1 methyltransferase inhibitors, primary screen, biochemical, molecular beacon, fluorescence, HinP1I cleavage, uHTS; DNA (cytosine-5)-methyltransferase 1 (Homo sapiens), P26358; inhibition (reported as % activation of signal), % at 10 µM; hit rate 0.83% among 360,000; in the data active = inhibition above about 50%
SUMO1-SIM PPI – modulators of SUMO1 protein-protein interactions, primary screen, biochemical, uHTS. Small ubiquitin-related modifier 1 (Homo sapiens), P63165. SUMO1 binding to a labelled peptide, TR-FRET, 1 h. inhibition, % at 20 µM. hit rate 0.33% among 360,000; in the data active = inhibition above about 37%
Target sequence (P63165 whole entry, looked up): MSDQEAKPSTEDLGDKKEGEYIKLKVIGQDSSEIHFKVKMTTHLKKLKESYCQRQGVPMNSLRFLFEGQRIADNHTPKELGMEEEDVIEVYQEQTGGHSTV
Scp-1 conf – Scp-1 phosphatase inhibitors, retest, confirmation, biochemical, colorimetric, single concentration; hit rate 61% among 2,500; inhibition, % at 20 µM; AID 540281, 2011; shares compounds with Scp-1 inhibitor; recombinant SCP-1 catalytic domain, phosphate release, malachite green absorbance
MG interference – colorimetric readout interference by compounds, confirmation, artefact control for Scp-1 inhibitor project, biochemical, single concentration. Colorimetric interference counterscreen, malachite green absorbance 630 nm. shares compounds with Scp-1 inhibitor. apparent inhibition (interference), % at 20 µM. 2,500 tested, under 10 active;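 also: compounds added after enzyme reaction finished so only phosphate colour detection is probed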
Scp1 DSF – Scp-1 binding by thermal shift, confirmation, orthogonal assay for Scp-1 inhibitor project, biophysical, differential scanning fluorimetry. Recombinant SCP1, Sypro Orange thermal shift Tm. thermal shift relative to vanadate control, % at 40 µM. shares compounds with Scp-1 inhibitor. hit rate 25% among 1,500;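 active = substances whose mean melting-temperature shift, as a percentage of the reference inhibitor's shift, reaches about 5.3%, limit read from the data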
Large screens that a line does not name were inactive (follow-up assays come after a bar, where shown). Only some compounds are listed: those with a hit (about 2% of all), similar ones and a draw of the others.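 The calls were made as follows, unless noted: active = inhibition of at least 30% at 20 µM; inactive = the rest.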

CCC1Nc2ncnc(N3CCCCC3)c2N(Cc2ccc(C)cc2)C1=O (stereo not drawn)	none
CCOc1ccc(NC(=O)c2ccc(NC(=O)c3ccc(NC(N)=O)cc3)cc2)cc1	Scp-1 inhibitor 59, DNMT1 inh 56 | Scp-1 conf 35 | MG interference inactive | Scp1 DSF 8.0
Cc1ccc(O)c(C(=O)c2cnn(C(=O)COc3ccc(Cl)cc3)c2)c1	Scp-1 inhibitor 82 | Scp-1 conf 73 | MG interference inactive | Scp1 DSF inactive
O=C(Cc1cccs1)Nc1nc2c(ccc3ccccc32)s1	none
O=C(/C=C/c1ccc2c(c1)OCO2)NCCS(=O)(=O)N1CCN(c2ccc(F)cc2)CC1	none
COc1ccccc1CNC(=O)CN(C)S(=O)(=O)c1ccc2c(c1)n(C)c(=O)c(=O)n2C	none | Scp-1 conf inactive | MG interference inactive
COc1cc(NC(=O)c2ccc3c(c2)C(=O)N(CCC(C)C)C3=O)c(C(=O)O)cc1OC	STEP inh 61.3, Scp-1 inhibitor 71.6 | Scp-1 conf 59.9 | MG interference inactive | Scp1 DSF 6.1
Cc1onc(-c2ccccc2)c1C(=O)OCC(=O)NC(=O)c1ccccc1	none
O=C(N=Nc1c(O)[nH]c2ccc([N+](=O)[O-])cc12)c1ccccc1Cl	STEP inh 72.8, Scp-1 inhibitor 98.6 | Scp-1 conf 70.1 | MG interference inactive | Scp1 DSF 15.8
Fc1ccc(CSc2nc3ncc(Br)cc3[nH]2)cc1	Scp-1 inhibitor 59 | Scp-1 conf 70 | MG interference inactive | Scp1 DSF inactive
Cc1nc(NC(=O)COC(=O)C2CC2C)c(Cl)cc1Cl (stereo not drawn)	Scp-1 inhibitor 51.1 | Scp-1 conf inactive | MG interference inactive
CC(C)NS(=O)(=O)c1ccc(NC(=O)Cc2cccs2)cc1	none
CC(C)CCN1C(=O)c2ccc(C(=O)Nc3ccc(O)cc3C(=O)O)cc2C1=O	none
COCCCn1nnnc1SCC(=O)Nc1nc(C)c(C)s1	Scp-1 inhibitor 52.3 | Scp-1 conf inactive | MG interference inactive
O=C(CNC(=O)c1ccc(Br)cc1)N=Nc1c(O)[nH]c2ccc([N+](=O)[O-])cc12	none
COc1cccc(C2CC(c3ccccc3)=NN2S(=O)(=O)c2ccc(C)cc2)c1OC (stereo not drawn)	CSN deneddyl inh 76
CCN(CC)C(=O)COC(=O)c1cc(-c2ccc(OC)cc2)nc2ccccc12	none
COC(=O)C1=C(C(=O)OC)C2(OC1c1ccccc1C)C(=O)c1ccccc1C2=O (stereo not drawn)	Scp-1 inhibitor 56 | Scp-1 conf inactive | MG interference inactive
Oc1ccccc1/C=N/[n+]1ccccc1	Scp-1 inhibitor 103
O=C(N/N=C/c1ccc(-c2cccc([N+](=O)[O-])c2)o1)c1cccs1	none
Cc1nnc(SCC(=O)Nc2sccc2C#N)s1	Scp-1 inhibitor 60 | Scp-1 conf 40 | MG interference inactive | Scp1 DSF inactive
CCOc1ccc(C(=O)NCC(=O)NNC(=O)CN(C)S(=O)(=O)c2ccc(Cl)cc2)cc1	none
Cc1c(CC(=O)O)c(=O)oc2c(C)c(OCc3c(F)cccc3Cl)ccc12	none
O=C1CC2(CCCC2)C(=O)N1CN1CCN(S(=O)(=O)c2ccc(Cl)c(Cl)c2)CC1	none
C[C@H](CO)N1C[C@H](C)[C@@H](CN(C)Cc2ccc(C(=O)O)cc2)Oc2c(NS(=O)(=O)c3cccs3)cccc2C1=O	Scp-1 inhibitor 50 | Scp-1 conf inactive | MG interference inactive
CC(Oc1cccc([N+](=O)[O-])c1)C(=O)NCCC1=CCCCC1 (stereo not drawn)	Scp-1 inhibitor 59.0 | Scp-1 conf inactive | MG interference inactive
Cc1cccc(NC(=O)C2CCCN2S(=O)(=O)c2ccc3c(c2)n(C)c(=O)c(=O)n3C)c1 (stereo not drawn)	none | Scp-1 conf inactive | MG interference inactive
O=C(O)COCC(=O)N1CCN(C2c3ccccc3-c3ccccc32)CC1	none
COc1ccc2cc(C(=O)NCc3ccco3)c(=Nc3ccc(C(=O)O)cc3)oc2c1	Scp-1 inhibitor 63 | Scp-1 conf 34 | MG interference inactive | Scp1 DSF inactive
CCc1cccc(NS(=O)(=O)c2ccc3c(c2)NC(=O)CC(=O)N3)c1	none | Scp-1 conf inactive | MG interference inactive
COc1cccc(/C=C/C(=O)OCC(=O)c2c(N)n(C)c(=O)n(C)c2=O)c1	none
CC(=O)Nc1nc2c(ccc3ccccc32)s1	Scp-1 inhibitor 72 | Scp-1 conf inactive | MG interference inactive
COC(=O)c1ccc(COn2nnc3ccccc32)cc1	none
CC[N+]1(C)CC2CCC(C)(C1)C2(C)C (stereo not drawn)	Scp-1 inhibitor 56 | Scp-1 conf 39 | MG interference inactive | Scp1 DSF inactive
Cc1ccc(C(=O)O)cc1NC(=S)NC(=O)c1ccc(COc2ccccc2)cc1	Scp-1 inhibitor 50.3 | Scp-1 conf 36.8 | MG interference inactive | Scp1 DSF inactive
Cc1ccccc1Nc1cc(C)c2c(O)cccc2n1	LMPTP block 67
CCCC(=O)Nc1ccc2nc(SCC(=O)Nc3nccs3)sc2c1	Scp-1 inhibitor 102.1 | Scp-1 conf inactive | MG interference inactive
CC(=O)c1ccc(S(=O)(=O)N2Cc3ccccc3CC2C(=O)O)cc1 (stereo not drawn)	Scp-1 inhibitor 82 | Scp-1 conf 64 | MG interference inactive | Scp1 DSF inactive
O=C(CN1CCN(Cc2ccccc2)CC1)N/N=C\C=C/c1ccco1	none
Clc1ccccc1CN1CCN(/N=C/C=C/c2ccco2)CC1	none
CCOc1ccc(N(C(=O)c2ccc(S(=O)(=O)N3CCCC3)cc2)C2C=CS(=O)(=O)C2)cc1 (stereo not drawn)	none
N#Cc1ccsc1NC(=O)CCS(=O)(=O)c1ccccc1	none
CN1/C(=C\C=N\O)C(C)(C)c2ccccc21	none
O=C(CCCCCn1c(SCc2ccncc2)nc2ccccc2c1=O)NCc1ccco1	Scp-1 inhibitor 56.0 | Scp-1 conf 32.3 | MG interference inactive | Scp1 DSF inactive
